In PubChem BioAssay:
Calls of active or inactive are those of the source.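 Rule for the calls, unless noted: active = viability at or below 10% of carrier control in both of two separate runs; inconclusive = viability at or below 10% in only one of the two runs; inactive = the rest.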

Key:
[1] = Her2 expression decrease, cell viability multiplex – SKBR3 breast tumor cells, AlphaScreen, ATP viability, primary screen (AID 461;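 active = Her2 level under about 52% in both replicate screens, with viability over 70% of control, limit read from the data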;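 for Her2 level: lower value means less Her2 protein in the cells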;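 for viability: percent of carrier control wells set as 100% viability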); conditions: SKBR3 Her2 protein level, 18-24 h, measured here: SKBR3 viability, ATP luminescence, at 10 µM
[2] = target: Receptor tyrosine-protein kinase erbB-2 (Homo sapiens) (UniProt P04626); experiment: as above; conditions: 18-24 h, at 10 µM, stronger effect = lower value
[3] = reduced viability of SK-BR-3 breast cancer cells – cell-based, 24 h, human, pilot screen (AID 572); conditions: SK-BR-3 viability, CellTiter-Glo luminescence, at 10 µM, stronger effect = lower value;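 note: compound exposure lasted between 18 and 24 h rather than exactly 24 h; 100% = carrier-treated control wells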
[4] = HUVEC growth inhibition – cell-based, human, primary screen (AID 575;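 active = viability at or below 30% in both replicate assays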;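 note: 100% = median of untreated cell wells with 0.1% DMSO on each plate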); conditions: HUVEC proliferation, CellTiter-Glo luminescence, 72 h; at 10 µM; stronger effect = lower value
Outline: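 Test system – primary HUVEC, no more than 12 passages · Dosing – one dose, 10 µM final, 0.1% DMSO · Times – 72 h treatment at 37 °C · Measured by – ATP-based CellTiter-Glo luminescent read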

[5] = H69AR cell proliferation blockers – human, duplicate replicates, primary screen (AID 580;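 active = viability at or under a set limit in both replicates, limit being median viability minus 3 SD, cut at about 48% in these data, passing the limit was not always enough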;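 note: 100% = mean luminescence of untreated wells and 0% = no signal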); conditions: H69AR lung tumor cells viability, ATP luminescence, 72 h; at 10 µM; stronger effect = lower value
[6] = MRP1 drug-resistance reversers in H69AR cells – cell-based, doxorubicin co-treatment, pilot screen (AID 601;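 active = viability loss from added drug above about 55%, and viability with drug at most 40%, in both replicates, limit read from the data, passing the limit was not always enough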); conditions: CellTiter-Glo, 72 h, at 10 µM; for differential viability (reversal): stronger effect = higher value
[7] = yeast transport mutant growth inhibition pilot in 384-well plates, post-Golgi transport modulator project (AID 636; in the data active = inhibition above about 31%); conditions: absorbance 615 nm, about 18 h, stronger effect = higher value
[8] = growth suppression of yeast trafficking mutant, preliminary HTS, modulators of trafficking downstream of Golgi apparatus project, 1536-format plate, OD 615 nm (AID 637; in the data active = inhibition above about 30%); conditions: yeast transport mutant growth, absorbance 615 nm, 18 h; stronger effect = higher value
[9] = H69AR cells + 2 uM doxorubicin, measured here: viability with 2 uM doxorubicin, stronger effect = lower value
[10] = H69AR cells, compound alone cytotoxicity

Sequence of Receptor tyrosine-protein kinase erbB-2 (Homo sapiens) (P04626 whole entry, looked up): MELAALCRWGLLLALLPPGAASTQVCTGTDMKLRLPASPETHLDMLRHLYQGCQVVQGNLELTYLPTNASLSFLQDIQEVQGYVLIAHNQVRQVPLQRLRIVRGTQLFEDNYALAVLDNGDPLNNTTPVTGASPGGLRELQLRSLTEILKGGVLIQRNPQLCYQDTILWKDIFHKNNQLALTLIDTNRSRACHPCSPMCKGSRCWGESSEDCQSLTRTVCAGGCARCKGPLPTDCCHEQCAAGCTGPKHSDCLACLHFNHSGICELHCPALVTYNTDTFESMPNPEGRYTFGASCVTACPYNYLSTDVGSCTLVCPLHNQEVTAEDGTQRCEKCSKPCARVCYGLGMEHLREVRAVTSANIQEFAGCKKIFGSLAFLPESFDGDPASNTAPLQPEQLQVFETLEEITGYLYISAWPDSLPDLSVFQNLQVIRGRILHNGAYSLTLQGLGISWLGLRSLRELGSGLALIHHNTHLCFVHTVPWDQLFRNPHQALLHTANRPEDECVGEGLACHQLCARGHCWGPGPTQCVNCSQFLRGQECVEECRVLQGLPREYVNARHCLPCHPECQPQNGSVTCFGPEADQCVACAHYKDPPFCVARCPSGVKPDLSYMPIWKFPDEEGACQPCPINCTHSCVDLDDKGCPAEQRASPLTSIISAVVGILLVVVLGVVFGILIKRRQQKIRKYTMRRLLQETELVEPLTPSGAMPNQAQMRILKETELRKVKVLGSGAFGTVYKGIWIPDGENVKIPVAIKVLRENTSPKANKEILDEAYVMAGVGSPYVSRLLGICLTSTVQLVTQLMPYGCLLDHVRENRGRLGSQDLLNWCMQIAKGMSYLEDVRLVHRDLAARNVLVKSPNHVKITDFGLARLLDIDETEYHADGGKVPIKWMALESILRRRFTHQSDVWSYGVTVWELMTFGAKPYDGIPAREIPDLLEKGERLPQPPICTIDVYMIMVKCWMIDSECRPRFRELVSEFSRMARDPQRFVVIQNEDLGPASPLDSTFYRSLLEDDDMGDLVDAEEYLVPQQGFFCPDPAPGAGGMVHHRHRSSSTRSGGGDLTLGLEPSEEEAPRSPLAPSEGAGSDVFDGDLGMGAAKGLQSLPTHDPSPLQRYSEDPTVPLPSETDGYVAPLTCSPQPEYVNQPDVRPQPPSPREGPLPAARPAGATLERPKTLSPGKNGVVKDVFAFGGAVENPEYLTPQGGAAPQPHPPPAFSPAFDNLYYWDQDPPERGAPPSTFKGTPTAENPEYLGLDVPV

Row | Compound | viability [1] [%] | Her2 level [2] | viability [3] | viability [4] | viability [5] | differential viability (reversal) ([6]; H69AR cells + 2 uM doxorubicin) | viability [6, 9] [%] | viability [6, 10] [%] | inhibition [7] | inhibition [8]
1 | Cc1ccc(C(c2sc3nc(C)nn3c2O)N2CC(C)OC(C)C2)cc1 (stereo not given) | 97 | 93% (inactive) | 97% (inactive) | 104% (inactive) | 101% (inactive) | 11.1% (inactive) | 90.2 | 101 | -1.17% (inactive) | 0.49% (inactive)
2 | Cn1cccc1Cc1nnc(SCC(=O)Nc2ccccc2F)n1-c1ccc(F)cc1 | 87.5 | 99.5% (inactive) | 87.5% (inactive) | 103% (inactive) | 98.2% (inactive) | -2.87% (inactive) | 101 | 98.2 | -1.28% (inactive) | -6.5% (inactive)
3 | CCOc1ccc(S(=O)(=O)NCC2CCCO2)c2cccnc12 (stereo not given) | 99 | 99.5% (inactive) | 99% (inactive) | 93.8% (inactive) | 93.6% (inactive) | 6.55% (inactive) | 87.1 | 93.6 | 0.13% (inactive) | 5.08% (inactive)
4 | CCOc1ccc(-n2c(C)nc3c(cnn3-c3ccc(Cl)cc3)c2=O)cc1 | 95 | 99.5% (inactive) | 95% (inactive) | 80.3% (inactive) | 80.7% (inactive) | -6.13% (inactive) | 86.8 | 80.7 | -0.39% (inactive) | -3.06% (inactive)
5 | COc1ccccc1-c1nnc2sc(-c3ccc(N(C)C)cc3)nn12 | 79.5 | 64% (inactive) | 79.5% (inactive) | 34.5% (inactive) | 23.9% (active) | -15.2% (inactive) | 39.1 | 23.9 | -1.05% (inactive) | 1.09% (inactive)
6 | CCn1nc(NC(=O)c2cccnc2)c2cc3ccccc3nc21 | 90 | 70.5% (inactive) | 90% (inactive) | 84.4% (inactive) | 89.8% (inactive) | 15.2% (inactive) | 74.6 | 89.8 | -8.38% (inactive) | -3.17% (inactive)
7 | c1ccn2c(SCc3cn4ccsc4n3)nnc2c1 | 104 | 93.5% (inactive) | 104% (inactive) | 104% (inactive) | 110% (inactive) | 14% (inactive) | 95.7 | 110 | -8.49% (inactive) | 3.49% (inactive)
8 | O=c1c(F)cn(C2CCCO2)c(=O)n1Cc1c(F)cccc1Cl (stereo not given) | 94.5 | 94% (inactive) | 94.5% (inactive) | 92.8% (inactive) | 91.1% (inactive) | -2.1% (inactive) | 93.2 | 91.1 | -0.13% (inactive) | -8.39% (inactive)
9 | CCCCC(=O)NCCc1ccc(S(N)(=O)=O)cc1 | 104 | 104% (inactive) | 104% (inactive) | 95.4% (inactive) | 97.1% (inactive) | 9.4% (inactive) | 87.7 | 97.1 | -2.16% (inactive) | 2.62% (inactive)
10 | COCCn1nnnc1CN(Cc1cccnc1)Cc1cc2cc(OC)ccc2[nH]c1=O | 91 | 75% (inactive) | 91% (inactive) | 98.6% (inactive) | 88.3% (inactive) | 8.82% (inactive) | 79.5 | 88.3 | -7.07% (inactive) | 4.26% (inactive)
11 | Clc1ccc(CSc2nnc(Cn3cnc4ccccc43)o2)cc1 | 74.5 | 72% (inactive) | 74.5% (inactive) | 48.2% (inactive) | 99.2% (inactive) | 2.03% (inactive) | 97.2 | 99.2 | -4.32% (inactive) | -1.8% (inactive)
12 | O=c1oc2ccccc2n1CCc1ccccc1 | 109 | 97.5% (inactive) | 109% (inactive) | 84.6% (inactive) | 93.7% (inactive) | 9.07% (inactive) | 84.6 | 93.7 | -5.92% (inactive) | 0.98% (inactive)
13 | N#CCCN(C(=O)Nc1ccc(Cl)cc1)c1ccccc1 | 94 | 111% (inactive) | 94% (inactive) | 113% (inactive) | 105% (inactive) | 9.02% (inactive) | 95.5 | 105 | -2% (inactive) | 0% (inactive)
14 | O=C1CCn2nc(-c3ccc(Cl)cc3)cc2N1 | 106 | 96% (inactive) | 106% (inactive) | 31.3% (inactive) | 97.8% (inactive) | 5.93% (inactive) | 91.8 | 97.8 | -2.18% (inactive) | 1.83% (inactive)
15 | CCNC(=O)Cn1cnc2c1c(=O)n(C)c(=O)n2C | 108 | 108% (inactive) | 108% (inactive) | 112% (inactive) | 96.2% (inactive) | -1.97% (inactive) | 98.2 | 96.2 | -4.74% (inactive) | 5.25% (inactive)
16 | CCc1c(C(=O)N2CCOCC2)csc1C | 120 | 154% (inactive) | 120% (inactive) | 101% (inactive) | 106% (inactive) | 20.8% (inactive) | 84.9 | 106 | -3.95% (inactive) | -8.33% (inactive)

Row | Compound | viability [1] [%] | Her2 level [2] | viability [3] | viability [4] | viability [5] | differential viability (reversal) ([6]; H69AR cells + 2 uM doxorubicin) | viability [6, 9] [%] | viability [6, 10] [%] | inhibition [7] | inhibition [8]
17 | CC(C)Oc1ccc(-c2nn(-c3ccccc3)cc2/C=c2\sc3ncnn3c2=O)cc1 | 84 | 106% (inactive) | 84% (inactive) | 71.5% (inactive) | 98.1% (inactive) | 8.19% (inactive) | 89.9 | 98.1 | 5.92% (inactive) | -1.82% (inactive)
18 | CCCc1[nH]nc2c1C(c1cccc(OC(=O)c3ccco3)c1)C(C#N)=C(N)O2 (stereo not given) | 93.5 | 72% (inactive) | 93.5% (inactive) | 81.6% (inactive) | 95.3% (inactive) | 1.18% (inactive) | 94.1 | 95.3 | -3.16% (inactive) | -1.11% (inactive)
19 | Cc1ccccc1C(=O)NC1CCN(CC(=O)Nc2nccs2)CC1 | 92.5 | 96% (inactive) | 92.5% (inactive) | 88.8% (inactive) | 97.8% (inactive) | 11.6% (inactive) | 86.2 | 97.8 | -0.67% (inactive) | 5.08% (inactive)
20 | O=C(COC(=O)c1ccccc1O)Nc1ccc(OC(F)F)cc1 | 78 | 123% (inactive) | 78% (inactive) | 93.7% (inactive) | 93.2% (inactive) | 2.67% (inactive) | 90.5 | 93.2 | 5.14% (inactive) | 32.4% (active)
21 | c1nnc(NC2=NCCCCC2)s1 | 91.5 | 112% (inactive) | 91.5% (inactive) | 109% (inactive) | 101% (inactive) | 2.23% (inactive) | 98.5 | 101 | -2.16% (inactive) | -7.5% (inactive)
22 | CC1(C)COCN1S(=O)(=O)c1ccc(C(=O)Nc2nnc(-c3ccc(Cl)s3)o2)cc1 | 70.5 | 97% (inactive) | 70.5% (inactive) | 4.41% (active) | 15% (active) | -18.8% (inactive) | 33.8 | 15 | -5.21% (inactive) | -1.43% (inactive)
23 | COC(=O)Nc1ccccc1C(=O)N1CCCCC1 | 100 | 93% (inactive) | 100% (inactive) | 95.8% (inactive) | 99% (inactive) | 6.15% (inactive) | 92.9 | 99 | -5.33% (inactive) | -0.49% (inactive)
24 | O=C(NCCCCNC(=O)c1c(F)c(F)c(F)c(F)c1F)c1c(F)c(F)c(F)c(F)c1F | 98.5 | 76.5% (inactive) | 98.5% (inactive) | 97.2% (inactive) | 89.4% (inactive) | 10.4% (inactive) | 78.9 | 89.4 | -6.27% (inactive) | -3.17% (inactive)
25 | CCC(=O)N1CCc2cc(OC)c(OC)cc2C1COc1ccc(C(=O)OC)cc1 (stereo not given) | 94.5 | 83% (inactive) | 94.5% (inactive) | 87.2% (inactive) | 91.5% (inactive) | -2.33% (inactive) | 93.9 | 91.5 | -5.33% (inactive) | 1.61% (inactive)
26 | COC(=O)c1sccc1NC(=O)c1csc(C)c1 | 87 | 20% (active) | 87% (inactive) | 60.8% (inactive) | 69.1% (inactive) | 2.06% (inactive) | 67.1 | 69.1 | -3.64% (inactive) | -0.66% (inactive)
27 | Cc1ccc(CCNC(=O)CC2Oc3ccc(C)cc3NC2=O)cc1 (stereo not given) | 90 | 93.5% (inactive) | 90% (inactive) | 74.5% (inactive) | 96% (inactive) | 3.38% (inactive) | 92.6 | 96 | 5.47% (inactive) | -2.46% (inactive)
28 | COc1ccc(C(=O)N(Cc2ccco2)C(C(=O)NC2CCCC2)c2ccc(O)cc2)cc1OC (stereo not given) | 77.5 | 85% (inactive) | 77.5% (inactive) | 76.8% (inactive) | 78.8% (inactive) | -1.66% (inactive) | 80.4 | 78.8 | -1.32% (inactive) | -8% (inactive)
29 | CNC(=O)CSc1nnc(-c2cccc(S(=O)(=O)N3CCOCC3)c2)n1-c1ccc(F)cc1 | 78.5 | 95% (inactive) | 78.5% (inactive) | 99.9% (inactive) | 93.2% (inactive) | -5.28% (inactive) | 98.5 | 93.2 | 0% (inactive) | -2.5% (inactive)
30 | Cc1cccc(NC(=O)CSc2nnc(-c3cc(C)n(-c4ccccc4)c3C)o2)c1C | 115 | 91% (inactive) | 115% (inactive) | 66.3% (inactive) | 76.2% (inactive) | -3.98% (inactive) | 80.2 | 76.2 | 0.26% (inactive) | -6.03% (inactive)
31 | CCN(CC)S(=O)(=O)c1ccc(NC(=O)CN(c2cccc(F)c2)S(C)(=O)=O)cc1 | 96 | 84.5% (inactive) | 96% (inactive) | 88.7% (inactive) | 92.5% (inactive) | -3.88% (inactive) | 96.3 | 92.5 | -4.29% (inactive) | -0.33% (inactive)
32 | O=C1CCCC(O)=C1C=Nc1ccc2c(c1)oc1ccccc12 | 102 | 101% (inactive) | 102% (inactive) | 63.7% (inactive) | 88.7% (inactive) | -11.3% (inactive) | 100 | 88.7 | -5.87% (inactive) | 1.11% (inactive)
